Source: ChEMBL document CHEMBL2021854, “2-Aminopyrimidine based 4-aminoquinoline anti-plasmodial agents. Synthesis, biological activity, structure-activity relationship and mode of action studies” (Eur J Med Chem, 2012)

Experiments:
Influenza A virus = assay: Antiviral activity against Influenza A virus H1N1 infected in MDCK cells assessed as inhibition of virus-induced cytopathogenicity after 4 days by colorimetric formazan-based MTS assay; assay type: functional, organism-based; conditions: 96 h
Plasmodium falciparum [1] = assay: Antiplasmodial activity chloroquine-resistant Plasmodium falciparum K1 infected in human A+ erythrocytes assessed as inhibition of [3H]-hypoxanthine incorporation after 24 hrs by scintillation counting; assay type: functional, organism-based
Human alphaherpesvirus 1 = assay: Antiviral activity against thymidine kinase-deficient acyclovir-resistant HSV1 KOS infected in HEL cells assessed as inhibition of virus-induced cytopathogenicity after 4 days; assay type: functional, organism-based; conditions: Human alphaherpesvirus 1, KOS, 96 h
In short: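 Confluent HEL or HeLa monolayers infected with 100 CCID50 of virus in the presence of varying compound concentrations.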

[2] = tested on: Feline infectious peritonitis virus; assay: Antiviral activity against FIPV infected in cat CRFK cells assessed as inhibition of virus-induced cytopathic effect after 4 days by colorimetric formazan-based MTS assay; assay type: functional, cell-based; conditions: Alphacoronavirus 1, CRFK, 96 h
Nucleic Acid [3] = assay: Binding affinity to calf thymus DNA assessed as change in melting temperature; assay type: nucleic-acid assay; conditions: Bos taurus
In short: (§1)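 CT DNA (151 μM NP) was heated with or without compound at a 5:1 DNA:drug ratio in 40% DMSO/TE buffer pH 7.4 with 0.5 mM NaCl. Absorbance at 260 nm was followed with a 0.5 °C/min ramp to obtain Tm.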

Plasmodium falciparum [4] = assay: Resistant factor, ratio of IC50 for chloroquine-resistant Plasmodium falciparum K1 to IC50 for chloroquine-sensitive Plasmodium falciparum 3D7; assay type: functional
In short: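 Resistance factor computed as IC50 against K1 divided by IC50 against 3D7, both from the [3H]hypoxanthine incorporation assay.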

Punta Toro virus = assay: Antiviral activity against Punta Toro virus infected in african green monkey Vero cells assessed as inhibition of virus-induced cytopathogenicity after 4 days; assay type: functional, organism-based; conditions: 96 h
In short: (§2)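 Confluent HEL, Vero or HeLa monolayers were inoculated with 100 CCID50 of virus in the presence of varying concentrations of compound. Cytopathicity was scored when it reached completion in untreated, virus-infected control cultures.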

Coxsackievirus B4 = assay: Antiviral activity against Coxsackie virus B4 infected in african green monkey Vero cells assessed as inhibition of virus-induced cytopathogenicity after 4 days; assay type: functional, organism-based; conditions: Enterovirus B, 96 h; in short: as §2
Heme [5] = assay: Binding affinity to monomeric heme in HEPES buffer at pH 7.5 by spectrophotometric analysis
In short: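 Monomeric hemin (2.4 μM, 40% DMSO in water) was titrated with compound (0–70 μM) added from DMSO stocks, with absorbance read at 402 nm after each addition. Buffer was HEPES (pH 7.4) for the neutral condition and MES ([…]) for the pH 5.6 condition. Stoichiometry was by Job's method and log K by HypSpec fitting.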

Nucleic Acid [6] = assay: Binding affinity to calf thymus DNA assessed as melting temperature; assay type: nucleic-acid assay; conditions: Bos taurus; in short: as §1
Sindbis virus = assay: Antiviral activity against Sindbis virus infected in african green monkey Vero cells assessed as inhibition of virus-induced cytopathogenicity after 4 days; assay type: functional, organism-based; conditions: 96 h; in short: as §2
Felid alphaherpesvirus 1 = assay: Antiviral activity against Feline herpesvirus infected in cat CRFK cells assessed as inhibition of virus-induced cytopathic effect after 4 days by colorimetric formazan-based MTS assay; assay type: functional, organism-based; conditions: Felid alphaherpesvirus 1, CRFK, 96 h
Influenza B virus [7] = assay: Antiviral activity against Influenza B virus infected in MDCK cells assessed as reduction visual scoring of virus-induced cytopathogenicity after 4 days; assay type: functional, organism-based; conditions: 96 h
In short: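 MDCK monolayers infected with 100 CCID50 of influenza A (H1N1 or H3N2) or influenza B, with varying compound concentrations. Cytopathicity read when untreated infected controls reached complete CPE.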

[8] = tested on: Human immunodeficiency virus 2; assay: Antiviral activity against HIV2 infected in human CEM cells assessed as inhibition of virus-induced cytopathic effect after 4 days; assay type: functional, organism-based; conditions: Human immunodeficiency virus 2, CCRF-CEM, 96 h
In short: (§3)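 CEM T-lymphocytes (~3 × 10^5 cells/ml) were infected with HIV-1 IIIB or HIV-2 ROD at ~100 CCID50, then immediately plated with a range of compound concentrations. Giant cell formation was scored microscopically after 4 days at 37 °C. Cytostatic activity was tested in parallel in uninfected CEM cells.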

Human alphaherpesvirus 3 = assay: Antiviral activity against thymidine kinase-deficient […] infected in HEL cells assessed as reduction of virus plaque formation after 4 days; assay type: functional, organism-based; conditions: Human alphaherpesvirus 3, 07-1, HEL, 96 h
MDCK = assay: Cytotoxicity against MDCK cells assessed as cell viability by colorimetric formazan-based MTS assay; design: species or system Canis lupus familiaris; conditions: dog, mdck
In short: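 Cytotoxicity on MDCK cells; 50% cytotoxic concentration from cell viability measured by colorimetric formazan-based MTS assay.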

Heme [9] = assay: Binding affinity to monomeric heme in HEPES buffer at pH 5.6 by spectrophotometric analysis
mu-oxodimeric heme = assay: Binding affinity to mu-oxo heme in HEPES buffer at pH 5.8 by UV-visible spectrophotometry analysis
Influenza B virus [10] = assay: Antiviral activity against Influenza B virus infected in MDCK cells assessed as inhibition of virus-induced cytopathogenicity after 4 days by colorimetric formazan-based MTS assay; assay type: functional, organism-based; conditions: 96 h
[11] = Cytotoxicity against cat CRFK cells assessed as cell viability by colorimetric formazan-based MTS assay; design: species or system Felis catus; conditions: crfk
Human betaherpesvirus 5 = assay: Antiviral activity against Cytomegalovirus AD-169 infected in HEL cells assessed as inhibition of virus plaque formation after 4 days; assay type: functional, organism-based; conditions: Human betaherpesvirus 5, AD169, HEL, 96 h
[12] = Cytotoxicity against human HeLa cells assessed as minimum compound concentration required to causes microscopically detectable alteration of normal cell morphology; assay type: cell-based
In short: (§4)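 Confluent, non-proliferating cell cultures were exposed to the compounds. The endpoint was the minimum concentration producing a microscopically detectable alteration of normal cell morphology.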

Human alphaherpesvirus 2 = assay: Antiviral activity against HSV2 G infected in HEL cells assessed as inhibition of virus-induced cytopathogenicity after 4 days; assay type: functional, organism-based; conditions: Human alphaherpesvirus 2, strain G, 96 h; in short: as §2
[13] = Cytotoxicity against african green monkey Vero cells assessed as minimum compound concentration required to causes microscopically detectable alteration of normal cell morphology; assay type: cell-based; conditions: chlorocebus sabaeus; in short: as §4
Plasmodium falciparum [14] = assay: Antiplasmodial activity chloroquine-sensitive Plasmodium falciparum 3D7 infected in human A+ erythrocytes assessed as inhibition of [3H]-hypoxanthine incorporation after 24 hrs by scintillation counting; assay type: functional, organism-based
Nucleic Acid [15] = assay: Binding affinity to calf thymus DNA after 5 mins by spectrofluorometric analysis; assay type: nucleic-acid assay; conditions: Bos taurus
In short: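 Steady-state fluorescence titration at ambient temperature: compound held at 30 μM while DNA was varied (0.3–70 μM), working solutions diluted in methanol. Excitation 320 nm, emission 380 nm, slit 5 nm. Log K was calculated from quenching of the 380 nm emission.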

[16] = tested on: Respiratory syncytial virus; assay: Antiviral activity against Respiratory syncytial virus infected in human HeLa cells assessed as inhibition of virus-induced cytopathogenicity after 4 days; assay type: functional, organism-based; conditions: 96 h; in short: as §2
[17] = tested on: Human immunodeficiency virus 1; assay: Antiviral activity against HIV1 infected in human CEM cells assessed as inhibition of virus-induced cytopathic effect after 4 days; assay type: functional, organism-based; conditions: Human immunodeficiency virus 1, CCRF-CEM, 96 h; in short: as §3
Human respirovirus 3 = assay: Antiviral activity against Parainfluenza-3 virus infected in african green monkey Vero cells assessed as inhibition of virus-induced cytopathogenicity after 4 days; assay type: functional, organism-based; conditions: Human respirovirus 3, Vero, 96 h; in short: as §2
HeLa = assay: Cytotoxicity against human HeLa cells assessed as cell viability by colorimetric formazan-based MTS assay

Row | SMILES | EC50 (Influenza A virus) [µM] | IC50 (Plasmodium falciparum [1]) [µM] | EC50 (Human alphaherpesvirus 1) [µM] | EC50 [2] [µM] | ΔTm (Nucleic Acid [3]) [°C] | Ratio IC50 (Plasmodium falciparum [4]) | EC50 (Punta Toro virus) [µM] | EC50 (Coxsackievirus B4) [µM] | log Ks (Heme [5]) | Tm (Nucleic Acid [6]) [°C] | EC50 (Sindbis virus) [µM] | EC50 (Felid alphaherpesvirus 1) [µM] | EC50 (Influenza B virus [7]) [µM] | EC50 [8] [µM] | EC50 (Human alphaherpesvirus 3) [µM] | CC50 (MDCK) [µM] | log Ks (Heme [9]) | log Ks (mu-oxodimeric heme) | EC50 (Influenza B virus [10]) [µM] | CC50 [11] [µM] | also measured
1 | CCOC(=O)c1c(C)nc(NCCCCNc2ccnc3cc(Cl)ccc23)nc1-c1ccccc1 | > 0.16 | 0.0261 | > 100 | > 4 | 3 | 0.129 | > 100 | > 100 | 6.02 | 63 | > 100 | > 4 | > 0.16 | > 2 | > 20 | 0.9 | 5.28 | 6.09 | > 0.16 | 13.9 | EC50 (Human betaherpesvirus 5): 2 µM; MCC [12]: > 100 µM; EC50 (Human alphaherpesvirus 2): > 100 µM; MCC [13]: > 100 µM; IC50 (Plasmodium falciparum [14]): 0.202 µM; log Ks (Nucleic Acid [15]): 4.67; EC50 [16]: > 100 µM; EC50 [17]: > 2 µM; EC50 (Human respirovirus 3): > 100 µM; CC50 (HeLa): 1.84 µM
2 | Cc1nc(NCCCCNc2ccnc3cc(Cl)ccc23)nc(-c2ccccc2[N+](=O)[O-])c1C(=O)OC(C)C | > 0.8 | 0.0036 | > 4 | > 20 | 2.5 | 0.2 | > 20 | > 20 | 5.08 | 62.5 | > 20 | > 20 | > 0.8 | > 2 | > 4 | 2.3 | 4.97 | 6.31 | > 0.8 | 27.2 | EC50 (Human betaherpesvirus 5): > 4 µM; MCC [12]: 100 µM; EC50 (Human alphaherpesvirus 2): > 4 µM; MCC [13]: 100 µM; IC50 (Plasmodium falciparum [14]): 0.0182 µM; log Ks (Nucleic Acid [15]): 3.39; EC50 [16]: > 20 µM; EC50 [17]: > 2 µM; EC50 (Human respirovirus 3): > 20 µM; CC50 (HeLa): 4.4 µM
